The results in this text go back to ChEMBL document CHEMBL1143009, “D- and L-2',3'-didehydro-2',3'-dideoxy-3'-fluoro-carbocyclic nucleosides: synthesis, anti-HIV activity and mechanism of resistance” (J Med Chem, 2007).

Some results are limits rather than exact numbers.

The subject of data set [1] is Human immunodeficiency virus 1. As to the kind of experiment: Antiviral activity against HIV1 LAV1 in human PBM cells by RT assay. The class given is functional, organism-based. Conditions: for EC50 / EC90: Human immunodeficiency virus 1, LAV1, PBMC. The method in brief:
(§1)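 Human PBM cells were infected with HIV-1. The strain was LAI by default, or xxBRU where indicated. Antiviral activity was reported as EC50 and EC90.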

A further data set deals with PBMC. As to the kind of experiment: Cytotoxicity against human PBMC. The class given is cell-based.
The next data set relates to Vero. In words: Cytotoxicity against African green monkey Vero cells. The class given is cell-based. Conditions: chlorocebus sabaeus.
In data set [2] the test system is Human immunodeficiency virus 1. In words: Antiviral activity against lamivudine-resistant HIV1 M184V mutant in human PBMC cells by RT assay. The class given is functional, organism-based. A digest of the protocol:
(§2)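 Human PBM cells infected with lamivudine-resistant HIV-1 M184V and, in parallel, wild-type HIV-1 (xxBRU where footnoted, otherwise LAI). EC50 was determined for each virus, and the mutant EC50 was divided by the wild-type EC50. Carbovir served as positive control.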

The subject of data set [3] is Human immunodeficiency virus 1. As to the kind of experiment: Antiviral activity against HIV1 xxBRU in human PBM cells by RT assay. In kind it is functional, organism-based. A digest of the protocol:
as §1

The test system of data set [4] is Human immunodeficiency virus 1. As to the kind of experiment: Ratio of EC50 for lamivudine-resistant HIV1 M184V mutant to EC50 for HIV1 […]. The class given is functional. A digest of the protocol: as §2
Setting [5] is: Human immunodeficiency virus 1, PBMC.
Where [6] appears, read: Human immunodeficiency virus 1, xxBRU, PBMC.

A word on the EC50: it is the concentration that produces a half-maximal response. With `OC[C@H]1C[C@H](n2cnc3c(O)ncnc32)C=C1F`, in data set [1], the ED90 is more than 100 µM and the EC50 was more than 100 µM. This molecule gave an Activity with PBMC of more than 100 µM. In addition, the Activity in the data set on Vero was more than 100 µM.
As for `Nc1ccn([C@@H]2C[C@@H](CO)C(F)(F)C2)c(=O)n1`, in data set [1], the ED90 is more than 100 µM and the EC50 was more than 100 µM. In the data set on PBMC, this molecule registered an Activity of more than 100 µM. This molecule came in with an Activity with Vero of more than 100 µM.
For orientation: EC90 means the concentration needed for an effect of 90%. The molecule `Nc1ccn([C@@H]2C=C(F)[C@@H](CO)C2)c(=O)n1` gave a half-maximal effective concentration (EC50) in data set [1] of 7.1 µM. For the same molecule, the EC90 in data set [1] came out at 72 µM. Further, the Activity with PBMC and in the data set on Vero was more than 100 µM each time.
As for `Nc1nc2c(ncn2[C@@H]2C[C@@H](CO)C(F)(F)C2)c(=O)[nH]1`, in data set [1], the ED90 is more than 100 µM and the EC50 is more than 100 µM. In the data set on PBMC, this molecule yielded an Activity of more than 100 µM. Further, in the data set on Vero, the Activity was more than 100 µM.
Molecule `Nc1ccn([C@H]2C=C(F)[C@H](CO)C2)c(=O)n1` showed an ED90 in data set [1] of more than 100 µM. Besides, the EC50 in data set [1] was more than 100 µM. Besides, the Activity in the data set on PBMC and in the data set on Vero was more than 100 µM in each case.
Regarding `Cc1cn([C@@H]2C=C(F)[C@@H](CO)C2)c(=O)[nH]c1=O`, in data set [1], the midpoint of the response, the EC50, lay at 6.4 µM and the 90% effect concentration (EC90) was more than 100 µM. The Activity in the data set on PBMC is more than 100 µM. Further, the Activity with Vero is more than 100 µM.
`Cc1cn([C@@H]2C[C@@H](CO)C(F)(F)C2)c(=O)[nH]c1=O`: in data set [1], the ED90 was more than 100 µM and the concentration for a half-maximal effect (EC50) was more than 100 µM. Also, the Activity with PBMC was more than 100 µM. In the data set on Vero, this molecule displayed an Activity of more than 100 µM.
Molecule `OC[C@@H]1C[C@@H](n2cnc3c(O)ncnc32)C=C1F` showed an ED90 in data set [1] of more than 100 µM. In data set [1], this molecule had a concentration giving a half-maximal response (EC50) of more than 100 µM. For the same molecule, the Activity in the data set with PBMC and with Vero was more than 100 µM throughout.
In data set [1], `Nc1ncnc2c1ncn2[C@H]1C=C(F)[C@H](CO)C1` displayed a 50% effective concentration (EC50) of 14.8 µM and an EC90 of 40.6 µM. The same molecule showed an Activity in the data set with PBMC of more than 100 µM. In the data set with Vero, this molecule displayed an Activity of more than 100 µM.
Turning to `Nc1nc2c(ncn2[C@H]2C=C(F)[C@H](CO)C2)c(=O)[nH]1`, the EC50 in data set [1] is 0.41 µM; in data set [2] (setting [5]), 3.8 µM; in data set [3] (setting [6]) it was 0.098 µM. Besides, the EC90 in data set [1] was 2.8 µM; in data set [3] (setting [6]) it was 0.58 µM. The molecule further came in with an ED90 in data set [2] of 14.9 µM. Moreover, the figures for the Activity in the data set on PBMC and in the data set on Vero were 21.1 µM and more than 100 µM, respectively. For the same molecule, the Ratio in data set [4] was found to be 38.8.
For the molecule `Cc1cn([C@H]2C=C(F)[C@H](CO)C2)c(=O)[nH]c1=O`, in data set [1], it took 68.8 µM to reach a half-maximal effect (EC50) and the concentration for an effect of 90% (EC90) was more than 100 µM. Further, in the data set with PBMC, the Activity is more than 100 µM. Moreover, the Activity in the data set with Vero is more than 100 µM.
Take `Nc1ncnc2c1ncn2[C@@H]1C=C(F)[C@@H](CO)C1`: the EC50 in data set [1] came to 10.3 µM. In data set [1], this molecule showed a 90% effect concentration (EC90) of 33.5 µM. Further, the Activity in the data set with PBMC and with Vero was more than 100 µM each time.
In the case of `Nc1nc2c(ncn2[C@H]2C=C[C@@H](CO)C2)c(=O)[nH]1` [CARBOVIR], in data set [2] (setting [5]), the EC50 came out at 0.2 µM and the 90% effect concentration (EC90) came to 1.1 µM. In data set [3], this molecule showed an ED90 of 0.27 µM. The same molecule gave a concentration for a half-maximal effect (EC50) in data set [3] (setting [6]) of 0.087 µM. Also, the Ratio in data set [4] turned out to be 2.3.
For `Nc1nc2c(ncn2[C@@H]2C=C(F)[C@@H](CO)C2)c(=O)[nH]1`, the response in data set [1] was half-maximal at 20.7 µM (EC50). Moreover, the 90% effect concentration (EC90) in data set [1] is more than 100 µM. Also, the Activity in the data set on PBMC and with Vero was more than 100 µM throughout.
Regarding `OC[C@@H]1C[C@@H](n2cnc3c(O)ncnc32)CC1(F)F`, the ED90 in data set [1] was more than 100 µM. The molecule further registered an EC50 in data set [1] of more than 100 µM. In addition, the Activity in the data set with PBMC and in the data set with Vero was more than 100 µM each time.
In data set [1], `Nc1ncnc2c1ncn2[C@@H]1C[C@@H](CO)C(F)(F)C1` registered an ED90 of more than 100 µM and an EC50 of more than 100 µM. Also, in the data set with PBMC, the Activity was found to be 95.1 µM. The molecule further registered an Activity in the data set on Vero of more than 100 µM.
